Test results published in ChEMBL document CHEMBL1250467, “Design, synthesis, and anticonvulsant activity of new N-Mannich bases derived from spirosuccinimides and spirohydantoins” (Bioorg Med Chem, 2010).
The source made the active and inactive calls. No cut-off for these calls is given here.

Assays:
[1] = test system: Rattus norvegicus; assay: Anticonvulsant activity in po dosed Sprague-Dawley rat assessed as protection against maximal electroshock-induced seizures; format: functional
Method in brief: (§1)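 Male Sprague–Dawley rats dosed orally (0.5% methylcellulose/water suspension), groups of eight, tested at the previously estimated time of peak effect. Doses varied until at least three points lay in the 10–90% range of protection (MES, scPTZ) or minimal rotarod neurotoxicity. ED50/TD50 with 95% confidence intervals came from regression; PI = TD50/ED50.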

[2] = species: Rattus norvegicus; assay: Protection index, ratio of TD50 for Sprague-Dawley rat by rotarod test to ED50 for Sprague-Dawley rat by maximal electroshock test; format: functional; method in brief: as §1
[3] = test system: Mus musculus; assay: Neurotoxicity in ip dosed CF1 albino mouse assessed as dose required to cause toxicity after 0.5 hrs by rotarod test; format: organism-based; details: in vivo
Method in brief: (§2)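 Male CF-1 mice; compounds suspended in 0.5% methylcellulose/water and injected ip at 30, 100 and 300 mg/kg. MES, scPTZ (pentylenetetrazole 85 mg/kg sc at the test time) and rotarod neurotoxicity were scored at 0.5 and 4 h. Value is the lowest dose active or toxic in half or more of the animals; signs such as ataxia or tremor were recorded.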

[4] = test system: Mus musculus; assay: Anticonvulsant activity in CF1 albino mouse assessed as protection against maximal electroshock-induced seizures at 300 mg/kg, ip after 0.5 hrs; format: functional, organism-based; set-up: dose 300 mg/kg; method in brief: as §2
[5] = test system: Mus musculus; assay: Anticonvulsant activity in CF1 albino mouse assessed as protection against maximal electroshock-induced seizures at 300 mg/kg, ip after 4 hrs; format: functional, organism-based; set-up: dose 300 mg/kg; method in brief: as §2
[6] = test system: Mus musculus; assay: Anticonvulsant activity in CF1 albino mouse assessed as protection against subcutaneous pentylenetetrazole-induced seizures at 300 mg/kg, ip after 0.5 hrs; format: functional, organism-based; set-up: dose 300 mg/kg; method in brief: as §2
[7] = test system: Mus musculus; assay: Anticonvulsant activity in CF1 albino mouse assessed as protection against subcutaneous pentylenetetrazole-induced seizures at 300 mg/kg, ip after 4 hrs; format: functional, organism-based; set-up: dose 300 mg/kg; method in brief: as §2
[8] = test system: Mus musculus; assay: Neurotoxicity in CF1 albino mouse at 300 mg/kg, ip after 4 hrs by rotarod test; format: toxicity, organism-based; set-up: dose 300 mg/kg, route intraperitoneal; details: in vivo; method in brief: as §2
[9] = test system: Mus musculus; assay: Anticonvulsant activity in ip dosed CF1 albino mouse assessed as dose required to protect against maximal electroshock-induced seizures after 0.5 hrs; format: functional; method in brief: as §2
[10] = test system: Mus musculus; assay: Anticonvulsant activity in ip dosed CF1 albino mouse assessed as dose required to protect against maximal electroshock-induced seizures after 4 hrs; format: functional; method in brief: as §2
[11] = test system: Mus musculus; assay: Neurotoxicity in ip dosed CF1 albino mouse assessed as dose required to cause toxicity after 4 hrs by rotarod test; format: organism-based; details: in vivo; method in brief: as §2
[12] = test system: Rattus norvegicus; assay: Anticonvulsant activity in Sprague-Dawley rat assessed as protection against maximal electroshock-induced seizures at 30 mg/kg po after 0.25 hrs; format: functional
Method in brief: (§3)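 Male Sprague–Dawley rats, four per group, given 30 mg/kg orally as a 0.5% methylcellulose/water suspension. MES protection scored at 0.25, 0.5, 1, 2 and 4 h after dosing, motor impairment checked in parallel; data are the number of the four rats protected.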

[13] = test system: Rattus norvegicus; assay: Anticonvulsant activity in Sprague-Dawley rat assessed as protection against maximal electroshock-induced seizures at 30 mg/kg po after 0.5 hrs; format: functional; method in brief: as §3
[14] = test system: Rattus norvegicus; assay: Anticonvulsant activity in Sprague-Dawley rat assessed as protection against maximal electroshock-induced seizures at 30 mg/kg po after 1 hr; format: functional; method in brief: as §3
[15] = test system: Rattus norvegicus; assay: Anticonvulsant activity in Sprague-Dawley rat assessed as protection against maximal electroshock-induced seizures at 30 mg/kg po after 2 hrs; format: functional; method in brief: as §3
[16] = test system: Rattus norvegicus; assay: Anticonvulsant activity in Sprague-Dawley rat assessed as protection against maximal electroshock-induced seizures at 30 mg/kg po after 4 hrs; format: functional; method in brief: as §3
[17] = test system: Rattus norvegicus; assay: Anticonvulsant activity in po dosed Sprague-Dawley rat assessed as time required to peak protection against seizures; format: functional
[18] = test system: Rattus norvegicus; assay: Anticonvulsant activity in po dosed Sprague-Dawley rat assessed as protection against subcutaneous pentylenetetrazole-induced seizures; format: functional; method in brief: as §1
[19] = Neurotoxicity in po dosed Sprague-Dawley rat by rotarod test; format: toxicity, organism-based; details: in vivo; method in brief: as §1
[20] = Displacement of [3H]batrachotoxin from neurotoxin site 2 of voltage-gated sodium channel in rat forebrain tissue
[21] = test system: Mus musculus; assay: Anticonvulsant activity in ip dosed CF1 albino mouse assessed as dose required to protect against subcutaneous pentylenetetrazole-induced seizures after 0.5 hrs; format: functional; method in brief: as §2
[22] = test system: Mus musculus; assay: Anticonvulsant activity in ip dosed CF1 albino mouse assessed as dose required to protect against subcutaneous pentylenetetrazole-induced seizures after 4 hrs; format: functional; method in brief: as §2
[23] = test system: Mus musculus; assay: Neurotoxicity in CF1 albino mouse at 300 mg/kg, ip after 0.5 hrs by rotarod test; format: toxicity, organism-based; set-up: dose 300 mg/kg, route intraperitoneal; details: in vivo; method in brief: as §2
[24] = test system: Rattus norvegicus; assay: Anticonvulsant activity in Sprague-Dawley rat assessed as protection against subcutaneous pentylenetetrazole-induced seizures at 50 mg/kg po after 0.25 hrs; format: functional, organism-based; set-up: dose 50 mg/kg
Method in brief: (§4)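 Oral fixed dose of 50 mg/kg in male Sprague–Dawley rats (0.5% methylcellulose/water suspension), four rats per group. Pentylenetetrazole 70 mg/kg given sc at each test time (0.25, 0.5, 1, 2, 4 h); protection from clonic seizures counted per four rats, with motor impairment studied in parallel.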

[25] = test system: Rattus norvegicus; assay: Anticonvulsant activity in Sprague-Dawley rat assessed as protection against subcutaneous pentylenetetrazole-induced seizures at 50 mg/kg po after 0.5 hrs; format: functional; method in brief: as §4
[26] = test system: Rattus norvegicus; assay: Anticonvulsant activity in Sprague-Dawley rat assessed as protection against subcutaneous pentylenetetrazole-induced seizures at 50 mg/kg po after 1 hr; format: functional; method in brief: as §4
[27] = test system: Rattus norvegicus; assay: Anticonvulsant activity in Sprague-Dawley rat assessed as protection against subcutaneous pentylenetetrazole-induced seizures at 50 mg/kg po after 2 hrs; format: functional; method in brief: as §4
[28] = test system: Rattus norvegicus; assay: Anticonvulsant activity in Sprague-Dawley rat assessed as protection against subcutaneous pentylenetetrazole-induced seizures at 50 mg/kg po after 4 hrs; format: functional; method in brief: as §4
[29] = test system: Mus musculus; assay: Anticonvulsant activity in CF1 albino mouse assessed as protection against electrically-induced seizure at 100 mg/kg, ip after 0.25 hrs by 6Hz psychomotor seizure test; format: functional, organism-based; set-up: dose 100 mg/kg
Method in brief: (§5)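 Male CF-1 mice, compound suspended in 0.5% methylcellulose/water, given ip at 100 mg/kg; four mice per time point (0.25, 0.5, 1, 2, 4 h). Corneal stimulation with 0.2 ms monopolar rectangular pulses at 6 Hz for 3 s from a constant-current device, mice manually restrained. A mouse counted as protected if normal exploratory behaviour resumed within 10 s; motor impairment was noted alongside.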

[30] = test system: Mus musculus; assay: Anticonvulsant activity in CF1 albino mouse assessed as protection against electrically-induced seizure at 100 mg/kg, ip after 0.5 hrs by 6Hz psychomotor seizure test; format: functional, organism-based; set-up: dose 100 mg/kg; method in brief: as §5
[31] = test system: Mus musculus; assay: Anticonvulsant activity in CF1 albino mouse assessed as protection against electrically-induced seizure at 100 mg/kg, ip after 1 hr by 6Hz psychomotor seizure test; format: functional; details: route intraperitoneal; method in brief: as §5
[32] = test system: Mus musculus; assay: Anticonvulsant activity in CF1 albino mouse assessed as protection against electrically-induced seizure at 100 mg/kg, ip after 2 hrs by 6Hz psychomotor seizure test; format: functional, organism-based; set-up: dose 100 mg/kg; method in brief: as §5
[33] = test system: Mus musculus; assay: Anticonvulsant activity in CF1 albino mouse assessed as protection against electrically-induced seizure at 100 mg/kg, ip after 4 hrs by 6Hz psychomotor seizure test; format: functional; method in brief: as §5

| SMILES | ED50 [1] [mg/kg] | PI [2] | Activity [3] [mg/kg] | Activity [4] | Activity [5] | Activity [6] | Activity [7] | Activity [8] | Activity [9] [mg/kg] | Activity [10] [mg/kg] | Activity [11] [mg/kg] | TD50 [19] [mg/kg] | other results |
| --- | --- | --- | --- | --- | --- | --- | --- | --- | --- | --- | --- | --- | --- |
| O=C1CC2(CCc3ccccc3C2)C(=O)N1CCN1CCN(c2cccc(Cl)c2)CC1 (centres undefined) | 23 | 2.6 |  |  |  |  |  |  |  |  |  |  |  |
| O=C1CC2(CCc3ccccc3C2)C(=O)N1CN1CCN(c2ccccc2F)CC1 (centres undefined) |  |  | 300 | inactive | inactive | inactive | inactive | Non-toxic |  |  |  |  |  |
| O=C1NC(=O)C(c2ccccc2)(c2ccccc2)N1 [PHENYTOIN] |  | >3.6 | 100 |  |  | inactive | inactive |  | 30 | 30 | 100 | > 100 | Activity [12]: 25%; Activity [13]: 100%; Activity [14]: 75%; Activity [15]: 75%; Activity [16]: 75%; Time [17]: 1 h; ED50 [18]: > 500 mg/kg; IC50 ([20]; read-out: IC50): 40 µM |
| O=C1NC2(CCc3ccccc3C2)C(=O)N1CN1CCOCC1 (centres undefined) | 10.7 | >37.55 | 100 |  |  |  |  | Non-toxic | 30 | 30 |  | 400 | Activity [21]: 100 mg/kg; Activity [22]: 100 mg/kg; Activity [12]: inactive; Activity [13]: 25%; Activity [14]: 50%; Activity [15]: 75%; Activity [16]: 100%; Time [17]: 6 h; ED50 [18]: > 250 mg/kg; IC50 [20]: Not Active |
| O=C1NC2(CCc3ccccc3C2)C(=O)N1CN1CCN(c2ccc(F)cc2)CC1 (centres undefined) |  |  | 30 | inactive | inactive | inactive | inactive |  |  |  | 30 |  |  |
| CCC1(C)CC(=O)NC1=O (centres undefined) [ETHOSUXIMIDE] | > 500 | >2.99 |  | inactive | inactive |  |  | Non-toxic |  |  |  | > 500 | Activity [21]: 100 mg/kg; Activity [22]: 300 mg/kg; Activity [23]: Non-toxic; Activity [24]: inactive; Activity [25]: 50%; Activity [26]: 25%; Activity [27]: 25%; Activity [28]: inactive; ED50 [18]: 167 mg/kg |
| O=C1NC2(CCc3ccccc3C2)C(=O)N1CN1CCN(c2ccccc2)CC1 (centres undefined) | 1.88 | >256.78 | 300 | inactive |  | inactive | inactive |  |  | 30 | 300 | > 500 | Activity [12]: 25%; Activity [13]: 50%; Activity [14]: 50%; Activity [15]: 100%; Activity [16]: 100%; Time [17]: 6 h; IC50 ([20]; read-out: IC50): 9.35 µM |
| O=C1CC2(CCc3ccccc3C2)C(=O)N1CN1CCN(Cc2ccccc2)CC1 (centres undefined) |  |  |  |  |  | inactive | inactive | Non-toxic | 300 | 300 |  |  | Activity [23]: Non-toxic; Activity [29]: inactive; Activity [30]: inactive; Activity [31]: 25%; Activity [32]: inactive; Activity [33]: inactive |
| O=C1NC2(CCc3ccccc3C2)C(=O)N1CN1CCN(c2cccc(C(F)(F)F)c2)CC1 (centres undefined) |  |  | 100 |  |  | inactive | inactive |  | 300 | 30 | 30 |  |  |
| O=C1NC2(CCc3ccccc3C2)C(=O)N1CN1CCN(c2cccc(Cl)c2)CC1 (centres undefined) |  |  | 30 | inactive |  | inactive | inactive |  |  | 100 | 30 |  |  |
| O=C1CC2(CCc3ccccc3C2)C(=O)N1CN1CCN(c2ccccc2)CC1 (centres undefined) |  |  | 100 | inactive | inactive | inactive | inactive |  |  |  | 300 |  |  |
| O=C1CC2(CCc3ccccc3C2)C(=O)N1CCN1CCN(c2cccc(C(F)(F)F)c2)CC1 (centres undefined) | 205 | 1.95 |  |  |  |  |  |  |  |  |  |  |  |
